# In the RNAGym collection of RNA variant scans (doi:10.1126/science.aae0568):
# This sample holds only a part of the variants without activity.
# B1: tRNA (parent)
# chain: GUUCCGUUGGCGUAAUGGUAACGCGUCUCCCUCCUAAGGAGAAGACUGCGGGUUCGAGUCCCGUACGGAACG
# Variants of: B1
# Experiment: yeast fitness relative to wild type (ratio to wild type); higher = fitter; tRNA-Arg(CCU), competitive growth, 37 C, YPD
# How it was run: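 Gene amplicons from the start population and from each of six end populations were read by 100-nucleotide paired-end sequencing. Those end populations came from pooled Saccharomyces cerevisiae strains carrying tRNA-Arg(CCU) gene variants at the native locus, competed in YPD at 37°C for 24 hours. Fitness relative to wild type was worked out from changes in genotype frequencies. Genotypes needed ≥ 100 starting reads, and estimates < 0.5 were set to 0.5.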
row,Variant,yeast fitness
1,GUUCGCUUGGCGUAAUGGUAACGCGUCUCCCUCUUAACGAGAAGACUGCGGGUUCGAGUCCCGUACGGAACG,0.749
2,GUUCGGUUGGCGUAAUGGUAACGCGUCUCCCUCCUAAGGAGAAGACUGGGGGUUCGAGUCCCGUACGGAACG,0.84
3,GUUCGAUUGGCGUAAUGGUAACGCGUCUCGCUCCUAAGGAGAAGACUGCGGGUUCGAGUCCCGUACGGAACG,≤ 0.5
4,GUUCGGUUGGCGUAAUGGUAACGCGUCUCCCUCCUAAGGAGAAGACUGCGGGUUCGAGUCGCGUACGGGACG,≤ 0.5
5,GUUCGGUUGGCGUAAUGGUAACGCGUCUCCCUCCUAAGGAGAAGACUGCGGGUUCGAGUCACCUACGGAACG,≤ 0.5
6,GUUCGGUUGGCGUAAUGGUAACGCGUCUCCCUCCUAAGGAGAAGACUGAGGGUUCGAGUCCCGCACGGAACG,0.621
7,GUUCGGUUGGCGUAAUGGUAACGCGUCUCCCUCCUAAGGAGAAGACUGCGGGUUUGAGUCCCGUACGGAACG,0.791
8,GUUCGGUUGGCGUAAUGGUAACGCGUCUCCCUCCUAAGGAGAAGACUGCGGGUUCGAGUCCGGUUCGGAACG,≤ 0.5
9,GUUCGGUUGGCGUAAUGGUAACGCGUCUCCCUCCUAAGGAGAAGACUGCGGGUUGGAGUCCCGUCCGGAACG,0.531
10,GUUCGGUUGGCGUAAUGGUAACGCGUCUCCCUCCUAAGGAGAAGACUGCGGGUUCGAGUCUCGGACGGAACG,0.87
11,GUUCGGUUGGCGUAAUGGUAACGCGUCUCCCUCCUAAGGAGAAGACUGCGGGUUCGAGUCGCGUCCGGAACG,≤ 0.5
12,GUUCGAUUGGCGUAAUGGUAACGCGUCUCCCUCCUAAGGAGAAGACUGCGGGUUCGAGUCCCGUACGGAACG,0.659
13,GUUCGGUUGGCGUAAUGGUAACGCGUCUCCCUCCUAAGGAGAAGACUGCGGGUUCGAGUCCUGUACGGAACG,0.79
14,GUUCGGUUGGCGUAAUGGUAACGCGUCUCCCUCCUAAGGAGAAGACUGCGGGUUCGAGUCCAGUACGGAACG,0.697
15,GUUCGGUUGGCGUAAUGGUAACGCGUCUCCCUCCUAAGGAGAAGACUGCGGGUUAGAGUCCUGUACGGAACG,0.546
16,GUUCGGUUGGCGUAAUGGUAACGCGUCUCCCUCCUAAGGAGAAGACUGCGGGUUUGAGUCCCGUACGGUACG,≤ 0.5
17,GUUCGAUUGGCGUAAUGGUAACGCGUCUUCCUGCUAAAGAGAAGACUGCGGGUUCGAGGCCCGUACGGAACG,0.562
18,GUUCGCUUGGCGUAGUGGUAACGCGUCUCCCUCCUAAGGAGAAGACUGCGGGUUCGAGUCCUGUCCGGAACG,0.6
19,GUUCGGUUGGCGUAAUGGUAACGCGUCUCCCUCCUAAGGAGAAGACUGCGGGUUCGAGUCUCGUACGGCACG,≤ 0.5

row,Variant,yeast fitness
1,GUUCGGUUGGCGUAAUGGUAACGCGUCUCCCUCCUAAGGAGAAGACUGCGGGUUCGAGUCUCGUACGGUACG,0.775
2,GUUCGGUUGGCGUAAUGGUAACGCGUCUCCCUCCUAAGGAGAAGACUGGGAGUUCGAGUCCCGUACGGAACG,≤ 0.5
3,GUUCGAUUGGCGUAAUGGUAACGCGUCUUCGUGCUAAAGAGAAGACUGCGGGUUCGAGGCCCGUACGGAACG,≤ 0.5
4,GUUCGAUUGGCGUAGUGGUAACGCGUCUCCCUCCUAAGGAGAAGACUGCGGGUUCGAGUCCCGUACGGAACG,≤ 0.5
5,GUUCGAUUGGCGUAAUGGUAACGCGUCUGCCUCCUAAGGAGAAGACUGCGGGUUCGAGUCCCGUACGGAACG,0.533
6,GUUCGGUUGGCGUAAUGGUAACGCGUCUCCCUCCUAAGGAGAAGACUGCGGGUUCGAGUCAUGUUCGGCACG,≤ 0.5
7,GUUCGGUUCGCGUAAUGGUUGCGGGUGUCCCUCCUAAGGAGAAGACUGCGGGUUCGAGUCCCGUACGGAACG,0.577
8,GUUCGAUUGGCGUAAUGGUAACGCGUCUCCCUCCUAAGGAGAAGACUGCCGGUUCGAGUCCCGUACGGAACG,0.608
9,GUUCGGUUGGCGUAAUGGUAACGCGUCUCCCUCCUAAGGAGAAGACUGCGGGUUCGAGUCCGGAACGGAACG,≤ 0.5
10,GUUCGCUUGGCGUAAUGGUAACGCGUCUCCCUCCUAACGAGAAGACUGCGGGUUCGAUUCCCGUACGGAACG,0.551
11,GUUCGGUUGGCGUAAUGGUAACGCGUCUCCCUCCUAAGGAGAAGACUGCGGGUUCGAGUCCCGUAAGGUACG,0.574
12,GUUCGGUUGGCGUAAUGGUAACGCGUCUCCCUCCUAAGGAGAAGACUGCGGGUUCGAGUCCCGUAAGGGCCG,≤ 0.5
13,GUUCGGUUAGCGUAAUGGUAACGCGUGUCCCUCCUAAGGAGAAGACUGCGGGUUCGAGUCCCGUACGGAACG,0.544
14,GUUCGCUUGGCGUAAUGGUAACGCGUCUCCCUCCUAAGGAGAAGACUACGGGUUCGAGUCCCGUACGGAACG,1.06
15,GUUCGAUUGGCGUAAUGGUAACGCGCCUCCCUCCUAAGGAGAAGACUGCGGAUUCGAGUCCCGUACGGAACG,0.619
16,GUUCGGUUGGCGUAAUGGUAACGCGUCUCCCUCCUAAGGAGAAGACUGGGGGAUCGAGUCCCGUACGGAACG,≤ 0.5
17,GUUCGGUUAGCGUAAUGGUAACGCCUUUCCCUCCUAAGGAGAAGACUGCGGGUUCAAGUCCCGUACGGAACG,0.6
18,GUUCGGUUGGCGUAAUGGUAACGCGUCUCCCUCCUAAGGAGAAGACUGCGGGUUCGAGUCCCGUAGGGAACG,0.781
19,GUUCGCUUGGCGUAAUGGUAACGCGUCUCCCUCCUAAGGAGAAGACUGAGGGUUCGAGUCCCGUACGGAACG,≤ 0.5
